Data reported in ChEMBL document CHEMBL1125742, “(2S)-1-(arylacetyl)-2-(aminomethyl)piperidine derivatives: novel, highly selective kappa opioid analgesics” (J Med Chem, 1991).

Columns and labels:
[1] = biological target: T1, Kappa-type opioid receptor (Cavia porcellus, UniProt P41144); experiment: Displacement of [3H]U-69593 from kappa opioid receptors in guine pig brain (minus cerebellum).; format: tissue-based
Mu-type opioid receptor [2] = biological target: T2, Mu-type opioid receptor (Cavia porcellus, UniProt P97266); experiment: Displacement of [3H]DAGO from mu opioid receptors in guinea pig brain (minus cerebellum).; format: tissue-based
T2 sequence (P97266 whole entry): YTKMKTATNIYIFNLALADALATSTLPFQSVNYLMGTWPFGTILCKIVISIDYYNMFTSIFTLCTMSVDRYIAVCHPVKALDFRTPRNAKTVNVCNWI
Method in brief: (§1)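 μ sites in fresh guinea pig brain homogenate (minus cerebellum) were labelled with [3H]DAGO for 40 min at 25 °C. Samples were filtered on GF/C, washed with ice-cold Tris buffer, and bound radioactivity counted. Nonspecific binding was set with 10^-6 M naloxone. Ki by Cheng–Prusoff, as the mean of triplicate curves (n = 3 experiments).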

Mus musculus [3] = experiment: Antinociceptive activity in mouse tail flick test following s.c. administration.; format: functional
Method in brief: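 Mouse tail flick test, D'Amour and Smith procedure as modified by Ling et al., with compound given subcutaneously. ED50 in mg/kg with 95% confidence limits, derived by Finney probit analysis.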

Mus musculus [4] = experiment: Compound was evaluated for its antinociceptive activity in the mouse tail flick (MTF) test following subcutaneous administration of 10 mg/kg; format: functional
Method in brief: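 Mouse tail flick test, D'Amour and Smith procedure as modified by Ling et al. A single 10 mg/kg subcutaneous dose was given and the result recorded as % protection.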

Mu-type opioid receptor [5] = biological target: T2, Mu-type opioid receptor; experiment: Compound was evaluated for its binding affinity against Opioid receptor mu 1 subtype in guinea pig brain (minus cerebellum) using [3H]-DAGO as radioligand.; format: tissue-based; method in brief: as §1
[6] = biological target: T1, Kappa-type opioid receptor; experiment: Compound was evaluated for its binding affinity against Opioid receptor kappa 1 subtype in guinea pig brain (minus cerebellum) using [3H]U-69593 as radioligand.; format: tissue-based
Method in brief: (§2)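 Fresh guinea pig brain homogenate (cerebellum removed) incubated with κ-selective [3H]U-69593 and competitor for 50 min at 25 °C. Samples were filtered on GF/C, washed and counted by liquid scintillation. Nonspecific binding was set with 10^-6 M naloxone. Ki from Cheng–Prusoff, as the mean of triplicate concentration–response curves (n = 3 experiments).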

Mus musculus [7] = experiment: Compound was evaluated for its antinociceptive activity in the mouse tail flick (MTF) test following peroral administration; format: functional; conditions: po
Method in brief: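 Mouse tail flick test, D'Amour and Smith procedure as modified by Ling et al., with oral (po) dosing. ED50 in mg/kg with 95% confidence limits, derived by Finney probit analysis.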

[8] = biological target: T1, Kappa-type opioid receptor; experiment: Compound was evaluated for its binding affinity against Opioid receptor kappa 1 subtype in guinea pig brain (minus cerebellum). using [3H]U-69593 as radioligand.; format: tissue-based; method in brief: as §2
Mu-type opioid receptor [9] = biological target: T2, Mu-type opioid receptor; experiment: Compound was evaluated for its binding affinity against opioid receptor mu subtype in guinea pig brain (minus cerebellum) using [3H]DAGO as radioligand.; format: tissue-based; method in brief: as §1
[10] = Mus musculus, Tail, sc, read-out: ED50

T1 sequence (P41144 whole entry): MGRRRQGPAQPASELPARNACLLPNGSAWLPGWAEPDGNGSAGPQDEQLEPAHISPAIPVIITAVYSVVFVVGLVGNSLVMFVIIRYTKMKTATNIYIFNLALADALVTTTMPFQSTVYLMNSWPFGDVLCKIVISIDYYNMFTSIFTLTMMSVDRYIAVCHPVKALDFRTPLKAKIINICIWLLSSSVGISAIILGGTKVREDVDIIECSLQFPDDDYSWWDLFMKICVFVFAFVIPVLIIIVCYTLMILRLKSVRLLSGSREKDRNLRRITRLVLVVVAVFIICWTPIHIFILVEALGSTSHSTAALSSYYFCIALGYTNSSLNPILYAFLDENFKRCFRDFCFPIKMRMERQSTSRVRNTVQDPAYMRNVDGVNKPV

Structure (SMILES) | Ki [1] [nM] | Ki (Mu-type opioid receptor [2]) [nM] | ED50 (Mus musculus [3]; [10]) [mg/kg] | further results
CC(C1CCCCN1C(=O)Cc1ccc(Cl)c(Cl)c1)N(C)C (stereo in doubt; 37) | 0.6 | 762 | 0.38 | 
O=C(Cc1ccccc1C(F)(F)F)N1CCCCC1CN1CCCC1 (configuration not stated) | 8.54 | > 10000 |  | Protection (Mus musculus [4]): 60%
O=C(Cc1cccc([N+](=O)[O-])c1)N1CCCCC1CN1CCCC1 (configuration not stated) |  |  | 0.86 | 
O=C(Cc1ccc(Cl)c(Cl)c1)N1CCCCC1CN1CCCCC1 (configuration not stated) |  |  | 0.19 | Ki (Mu-type opioid receptor [5]): 4810 nM; Ki [6]: 0.48 nM
O=C(Cc1ccc(O)cc1)N1CCCCC1CN1CCCC1 (configuration not stated) | 194 | > 10000 |  | Protection (Mus musculus [4]): 0%
O=C(Cc1ccc(C(F)(F)F)cc1)N1CCCCC1CN1CCCC1 (stereo in doubt; 21) | 0.57 | 2340 | 0.11 | ED50 (Mus musculus [7]): 1.17 mg/kg
O=C(Cc1ccc([N+](=O)[O-])cc1)N1CCCCC1CN1CCCC1 (configuration not stated) |  |  | 0.49 | 
O=C(Cc1ccc(Br)cc1)N1CCCCC1CN1CCCC1 (configuration not stated) | 0.84 | 2980 | 0.46 | 
CN(C)CC1CCCCN1C(=O)Cc1ccc(Cl)c(Cl)c1 (configuration not stated) |  |  | 0.92 | Ki (Mu-type opioid receptor [5]): 3050 nM; Ki [6]: 1.36 nM
CC(C)(C)c1ccc(CC(=O)N2CCCCC2CN2CCCC2)cc1 (configuration not stated) |  |  | 1 | 
CN1CCCC1C1CCCCN1C(=O)Cc1ccc(Cl)c(Cl)c1 (stereo in doubt; 42) | 11.7 | 864 |  | Protection (Mus musculus [4]): 40%
Cc1ccc(CC(=O)N2CCCCC2CN2CCCC2)cc1 (configuration not stated) | 3.84 | > 10000 | 3.88 | 
Cc1ccc(CC(=O)N2CCCCC2CN2CCCC2)cc1C (configuration not stated) | 1.83 | 5310 | 2.89 | 
O=C(Cc1ccc(C(F)(F)F)cc1)N1CCCCC1CN1CCCC1 (stereo in doubt; 20) | 0.78 | 3520 |  | ED50 (Mus musculus [3]): 0.2 mg/kg
CCN(CC)CC1CCCCN1C(=O)Cc1ccc(Cl)c(Cl)c1 (configuration not stated) | 1.28 | 5000 | 0.77 | 
O=C(Cc1ccc(Cl)c(Cl)c1)N1CCCC[C@H]1CN1CCCC1 | 0.24 | 1560 | 0.05 | ED50 (Mus musculus [7]): 0.89 mg/kg
O=C(Cc1cccc(C(F)(F)F)c1)N1CCCCC1CN1CCCC1 (configuration not stated) | 1.07 | > 10000 | 0.38 | 
O=C(Cc1ccc(Cl)cc1)N1CCCCC1CN1CCCC1 (configuration not stated) | 1.68 | 5910 | 0.84 | 
O=C(Cc1ccc(Cl)c(Cl)c1)N1CCCCC1CN1CCCC1 (configuration not stated) |  |  | 0.09 | Ki (Mu-type opioid receptor [5]): 1860 nM; Ki [8]: 0.53 nM
CN1CC[C@]23c4c5ccc(O)c4O[C@H]2[C@@H](O)C=C[C@H]3[C@H]1C5 [MORPHINE] |  |  | 2.8 | 
CN(C)C[C@@H]1CCCCN1C(=O)Cc1ccc(Cl)c(Cl)c1 | 0.7 | 2160 | 0.87 | 
O=C(Cc1ccc(Cl)c(Cl)c1)N1CCCC[C@@H]1CN1CCCC1 | 15.4 | 7110 | 17.5 | 
CC(C1CCCCN1C(=O)Cc1ccc(Cl)c(Cl)c1)N(C)C (stereo in doubt; 38) | 1000 |  |  | Ki (Mu-type opioid receptor [9]): > 10000 nM; Protection (Mus musculus [4]): 0%
O=C(Cc1ccc(F)cc1)N1CCCCC1CN1CCCC1 (configuration not stated) | 15.4 | > 10000 | 9.22 | 
CN1CCCC1C1CCCCN1C(=O)Cc1ccc(Cl)c(Cl)c1 (stereo in doubt; 41) | 0.33 | 464 | 0.4 | 
O=C(Cc1ccc(C2CCCCC2)cc1)N1CCCCC1CN1CCCC1 (configuration not stated) | 827 | 974 |  | Protection (Mus musculus [4]): 0%
